# From ChEMBL document CHEMBL5038638, “Structure-Activity Relationship Study of Subtype-Selective Positive Modulators of KCa2 Channels” (J Med Chem, 2022)
# Active and inactive are the calls of the source. No cut-off for these calls is given here.
# Columns and labels:
# Format in all cases: cell-based
# [1] = biological target: Small conductance calcium-activated potassium channel protein 2 (Rattus norvegicus, UniProt P70604); assay: Potentiation of rat KCa2.2a expressed in HEK293 cells at -90 mV holding potential measured at 1 to 2 days by patch clamp electrophysiology
# Chain of Small conductance calcium-activated potassium channel protein 2 (P70604 whole entry): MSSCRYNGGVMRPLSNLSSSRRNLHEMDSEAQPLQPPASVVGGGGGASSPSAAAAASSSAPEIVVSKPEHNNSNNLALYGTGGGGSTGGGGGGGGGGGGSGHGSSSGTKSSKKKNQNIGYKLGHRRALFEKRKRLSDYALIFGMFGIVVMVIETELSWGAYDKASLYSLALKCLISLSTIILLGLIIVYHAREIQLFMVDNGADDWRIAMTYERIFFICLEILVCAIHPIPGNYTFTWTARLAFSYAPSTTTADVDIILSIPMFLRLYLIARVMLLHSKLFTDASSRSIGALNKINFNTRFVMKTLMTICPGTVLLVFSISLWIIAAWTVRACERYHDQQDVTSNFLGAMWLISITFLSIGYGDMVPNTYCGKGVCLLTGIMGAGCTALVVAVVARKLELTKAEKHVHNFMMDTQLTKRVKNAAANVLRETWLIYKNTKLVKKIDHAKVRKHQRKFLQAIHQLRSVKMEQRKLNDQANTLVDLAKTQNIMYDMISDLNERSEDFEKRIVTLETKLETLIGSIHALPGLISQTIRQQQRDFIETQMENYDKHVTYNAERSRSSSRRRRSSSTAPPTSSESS
# In short: (§1)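 Inside-out patches from HEK293 cells transfected (calcium-phosphate) with channel cDNA plus CaM and GFP (7:4:2). Bath (mM): 140 KCl, 10 Hepes pH 7.2, 1 EGTA, 0.1 dibromo-BAPTA, 1 HEDTA, with Ca2+ added to set free Ca2+, verified against a fluorescence standard curve. Currents taken at –90 mV and normalized to the maximal-compound response. EC50 and Hill coefficient came from a concentration–response fit. Efficacy was the maximal-compound current relative to the current at 10 µM Ca2+.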
# [2] = biological target: Calcium-activated potassium channel subunit alpha-1 (Homo sapiens) (UniProt Q12791); assay: Potentiation of human KCa1.1 expressed in HEK293 cells at 100 uM with -90 mV holding potential measured at 1 to 2 days by patch clamp electrophysiology; settings: time 1-2 day
# Chain of Calcium-activated potassium channel subunit alpha-1 (Homo sapiens) (Q12791 whole entry): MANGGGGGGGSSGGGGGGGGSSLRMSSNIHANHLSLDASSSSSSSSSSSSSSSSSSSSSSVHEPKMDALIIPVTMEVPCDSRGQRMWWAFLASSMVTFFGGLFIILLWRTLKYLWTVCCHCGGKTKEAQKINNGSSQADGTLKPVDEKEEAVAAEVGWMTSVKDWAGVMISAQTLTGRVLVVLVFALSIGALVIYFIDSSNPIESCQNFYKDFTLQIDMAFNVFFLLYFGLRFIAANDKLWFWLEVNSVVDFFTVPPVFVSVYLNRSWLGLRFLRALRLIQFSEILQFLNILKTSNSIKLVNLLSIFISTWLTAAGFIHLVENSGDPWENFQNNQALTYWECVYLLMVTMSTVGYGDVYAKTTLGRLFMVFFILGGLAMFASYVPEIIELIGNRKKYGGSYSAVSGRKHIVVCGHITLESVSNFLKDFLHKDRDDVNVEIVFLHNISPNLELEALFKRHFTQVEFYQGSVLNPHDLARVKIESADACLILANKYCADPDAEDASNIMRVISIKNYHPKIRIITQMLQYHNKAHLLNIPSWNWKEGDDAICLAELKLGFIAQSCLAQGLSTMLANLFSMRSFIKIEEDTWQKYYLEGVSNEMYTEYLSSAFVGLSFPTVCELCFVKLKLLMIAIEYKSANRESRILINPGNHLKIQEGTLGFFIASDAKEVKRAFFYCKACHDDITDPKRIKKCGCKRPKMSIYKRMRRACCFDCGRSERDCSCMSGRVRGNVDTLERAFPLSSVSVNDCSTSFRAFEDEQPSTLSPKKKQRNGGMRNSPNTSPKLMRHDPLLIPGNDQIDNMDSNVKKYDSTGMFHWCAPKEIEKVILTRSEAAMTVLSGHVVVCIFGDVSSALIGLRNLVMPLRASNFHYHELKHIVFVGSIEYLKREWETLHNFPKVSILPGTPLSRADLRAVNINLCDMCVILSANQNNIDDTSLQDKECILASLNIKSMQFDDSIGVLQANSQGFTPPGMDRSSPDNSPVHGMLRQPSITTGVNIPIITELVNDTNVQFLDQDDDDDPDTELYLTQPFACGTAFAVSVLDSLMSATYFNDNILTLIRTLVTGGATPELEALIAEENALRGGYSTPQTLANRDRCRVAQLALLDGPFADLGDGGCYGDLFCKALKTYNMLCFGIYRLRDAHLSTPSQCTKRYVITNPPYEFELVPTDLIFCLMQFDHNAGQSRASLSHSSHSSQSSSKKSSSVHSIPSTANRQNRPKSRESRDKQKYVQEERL
# [3] = biological target: Small conductance calcium-activated potassium channel protein 2 (Rattus norvegicus) (UniProt P70604); assay: Potentiation of rat KCa2.2a expressed in HEK293 cells at 0.01 to 100 uM with -90 mV holding potential measured at 1 to 2 days by patch clamp electrophysiology relative to calcium; settings: filed as positive allosteric modulator, dose 0.01-100 µM, time 1-2 day; in short: as §1
# Chain of Small conductance calcium-activated potassium channel protein 2 (Rattus norvegicus) (P70604 whole entry): as the sequence (P70604 whole entry) above
# [4] = biological target: Small conductance calcium-activated potassium channel protein 1 (Homo sapiens) (UniProt Q92952); assay: Potentiation of human KCa2.1 expressed in HEK293 cells at 0.01 to 100 uM with -90 mV holding potential measured at 1 to 2 days by patch clamp electrophysiology relative to calcium; settings: dose 0.01-100 µM, time 1-2 day; in short: as §1
# Chain of Small conductance calcium-activated potassium channel protein 1 (Homo sapiens) (Q92952 whole entry): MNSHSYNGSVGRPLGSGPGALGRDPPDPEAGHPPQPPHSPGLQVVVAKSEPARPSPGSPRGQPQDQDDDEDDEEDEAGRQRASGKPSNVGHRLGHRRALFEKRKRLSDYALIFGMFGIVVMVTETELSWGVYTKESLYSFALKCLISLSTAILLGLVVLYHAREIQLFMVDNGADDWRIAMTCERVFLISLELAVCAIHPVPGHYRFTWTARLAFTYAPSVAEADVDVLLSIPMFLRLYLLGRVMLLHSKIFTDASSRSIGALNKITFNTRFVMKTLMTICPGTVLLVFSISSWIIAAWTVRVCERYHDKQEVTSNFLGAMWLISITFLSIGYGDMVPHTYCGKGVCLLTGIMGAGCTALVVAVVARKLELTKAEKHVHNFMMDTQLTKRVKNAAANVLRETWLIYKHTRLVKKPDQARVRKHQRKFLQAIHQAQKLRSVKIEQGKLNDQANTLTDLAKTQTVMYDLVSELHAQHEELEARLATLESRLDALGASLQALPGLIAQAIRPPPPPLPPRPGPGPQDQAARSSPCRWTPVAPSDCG
# [5] = biological target: T1, Small conductance calcium-activated potassium channel protein 3 (Homo sapiens, UniProt Q9UGI6); assay: Potentiation of human KCa2.3 expressed in HEK293 cells at -90 mV holding potential measured at 1 to 2 days by patch clamp electrophysiology relative to calcium; in short: as §1
# T1 sequence (Q9UGI6 whole entry): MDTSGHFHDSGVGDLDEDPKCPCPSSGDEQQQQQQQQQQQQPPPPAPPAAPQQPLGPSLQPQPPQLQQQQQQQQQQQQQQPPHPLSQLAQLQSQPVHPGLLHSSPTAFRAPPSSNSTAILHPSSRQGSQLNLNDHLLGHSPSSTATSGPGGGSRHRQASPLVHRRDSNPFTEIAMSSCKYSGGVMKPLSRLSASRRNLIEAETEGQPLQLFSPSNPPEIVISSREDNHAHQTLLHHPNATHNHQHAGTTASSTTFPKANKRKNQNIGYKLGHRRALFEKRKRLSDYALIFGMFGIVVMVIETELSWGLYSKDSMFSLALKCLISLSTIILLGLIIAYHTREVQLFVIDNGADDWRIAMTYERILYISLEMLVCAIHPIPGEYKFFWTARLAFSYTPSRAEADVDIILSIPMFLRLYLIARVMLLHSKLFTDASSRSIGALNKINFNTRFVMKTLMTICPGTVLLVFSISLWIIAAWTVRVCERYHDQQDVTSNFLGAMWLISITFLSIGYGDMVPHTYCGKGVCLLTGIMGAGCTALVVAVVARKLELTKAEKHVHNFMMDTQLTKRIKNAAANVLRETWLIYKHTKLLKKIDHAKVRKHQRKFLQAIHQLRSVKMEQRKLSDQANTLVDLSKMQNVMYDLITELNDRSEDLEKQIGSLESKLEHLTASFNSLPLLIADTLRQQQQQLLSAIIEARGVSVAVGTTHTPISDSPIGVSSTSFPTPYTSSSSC
# [6] = biological target: Intermediate conductance calcium-activated potassium channel protein 4 (Homo sapiens) (UniProt O15554); assay: Potentiation of human KCa3.1 expressed in HEK293 cells at 0.01 to 100 uM with -90 mV holding potential measured at 1 to 2 days by patch clamp electrophysiology relative to calcium; settings: dose 0.01-100 µM, time 1-2 day; in short: as §1
# Chain of Intermediate conductance calcium-activated potassium channel protein 4 (Homo sapiens) (O15554 whole entry): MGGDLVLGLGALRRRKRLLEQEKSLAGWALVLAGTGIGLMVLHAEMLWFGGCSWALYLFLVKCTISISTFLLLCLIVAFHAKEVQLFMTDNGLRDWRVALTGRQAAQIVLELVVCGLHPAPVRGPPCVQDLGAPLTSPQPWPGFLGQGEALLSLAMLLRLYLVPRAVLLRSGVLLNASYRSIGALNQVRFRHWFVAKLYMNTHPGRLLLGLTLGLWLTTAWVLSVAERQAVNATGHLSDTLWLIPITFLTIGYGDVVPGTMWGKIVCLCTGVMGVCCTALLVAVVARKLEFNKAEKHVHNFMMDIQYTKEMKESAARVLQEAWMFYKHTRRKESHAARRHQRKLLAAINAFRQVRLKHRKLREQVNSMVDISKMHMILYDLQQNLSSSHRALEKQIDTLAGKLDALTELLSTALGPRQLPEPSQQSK
# [7] = tested on: N1E-115; assay: Inhibition of mouse Nav1.2 expressed in mouse N1E-115 cells at 100 uM with -90 mV holding potential measured by patch clamp electrophysiology
# [8] = biological target: T1, Small conductance calcium-activated potassium channel protein 3; assay: Potentiation of human KCa2.3 expressed in HEK293 cells at -90 mV holding potential measured at 1 to 2 days by patch clamp electrophysiology; in short: as §1
Structure (SMILES),EC50 [1],further results
Cc1cc(Nc2ccc(C(F)(F)F)cc2)nc(-n2nc(C)cc2C)n1,3.45 µM,
Cc1cc(N[C@@H](Cc2ccc(F)c(F)c2)C(=O)O)nc(-n2nc(C)cc2C)n1,> 100 µM,
Cc1cc(C)n(-c2cc(Nc3ccc(F)c(Cl)c3)nc(N)n2)n1,> 100 µM,
Cc1cn(-c2nc(C)cc(Nc3cc(Cl)ccc3F)n2)cn1,4.51 µM,
Cc1cn(-c2nc(C)cc(Nc3ccc(F)c(Cl)c3)n2)cn1,38.8 µM,
Cc1cc(Nc2ccc(F)c(Cl)c2)nc(-n2nc(C)cc2C)n1,0.99 µM,Activity [2]: inactive; Emax [3]: 90%; Emax [4]: 0%; EC50 [5]: 0.19 µM; Emax [6]: 28.3%; inhibition [7]: 50%
COc1cc2nc(Nc3cc(C)nc(-n4nc(C)cc4C)n3)[nH]c2cc1OC,> 100 µM,
Cc1cc(Nc2ccc(F)c(Cl)c2)nc(-c2coc(C)n2)n1,3.59 µM,
Cc1cc(C)n(-c2cc(Nc3ccc(Cl)cc3F)nc(N)n2)n1,> 100 µM,
Cc1cc(Nc2cc(Cl)ccc2F)nc(-c2coc(C)n2)n1,13.8 µM,
Cc1cc(N[C@H]2CC[C@@H]([N+](=O)[O-])CC2)nc(-n2nc(C)cc2C)n1,> 100 µM,
Cc1cc(Nc2cc(F)ccc2F)nc(-n2nc(C)cc2C)n1,1.89 µM,
Cc1cc(Nc2ccc([N+](=O)[O-])cc2)nc(-n2nc(C)cc2C)n1,> 100 µM,
Cc1cc(Nc2cccc(F)c2F)nc(-n2nc(C)cc2C)n1,5.03 µM,
Cc1cc(N[C@H]2CC[C@@H](N)CC2)nc(-n2nc(C)cc2C)n1,> 100 µM,
Cc1cc(C)n(-c2cc(Nc3cccc(Cl)c3)nc(N)n2)n1,> 100 µM,
Cc1cc(N[C@H]2CC[C@@H](CO)CC2)nc(-n2nc(C)cc2C)n1,> 100 µM,
CO[C@H]1CC[C@@H](Nc2cc(C)nc(-n3nc(C)cc3C)n2)CC1,49.7 µM,Emax [3]: 94.6%
Cc1cc(Nc2cc(F)ccc2Cl)nc(-n2nc(C)cc2C)n1,2.97 µM,

Structure (SMILES),EC50 [1],further results
Cc1cc(N[C@@H](Cc2ccc(C#N)cc2)C(=O)O)nc(-n2nc(C)cc2C)n1,> 100 µM,
Cc1cc(Nc2ccc(S)cc2)nc(-n2nc(C)cc2C)n1,> 100 µM,
Cc1cc(Nc2ccc(C(F)(F)F)c(Cl)c2)nc(-n2nc(C)cc2C)n1,3.27 µM,
Cc1cc(Nc2cc(C(=O)O)ccc2F)nc(-n2nc(C)cc2C)n1,> 30 µM,
Cc1cc(Nc2cc(Cl)ccc2F)nc(-n2nc(C)cc2C)n1,0.64 µM,Activity [2]: inactive; Emax [3]: 90%; Emax [4]: 0%; Emax [6]: 2.02%; inhibition [7]: 50%; EC50 [8]: 0.6 µM
Cc1cc(C)n(-c2cc(Nc3cc(F)ccc3F)nc(N)n2)n1,> 100 µM,
Cc1cc(NC2CCCCC2)nc(-n2nc(C)cc2C)n1,7.48 µM,Emax [3]: 85.6%
Cc1cc(Nc2cc(Cl)cc(C(F)(F)F)c2)nc(-n2nc(C)cc2C)n1,> 100 µM,
Cc1cc(C)n(-c2cc(C)c(Nc3ccc(F)c(Cl)c3)nn2)n1,4.32 µM,
Cc1cc(N[C@@H](Cc2ccc(O)cc2)C(=O)O)nc(-n2nc(C)cc2C)n1,> 100 µM,
Cc1cc(N[C@H]2CC[C@@H](O)CC2)nc(-n2nc(C)cc2C)n1,> 100 µM,
Cc1cc(N[C@H]2CC[C@@H](F)CC2)nc(-n2nc(C)cc2C)n1,> 100 µM,
Cc1cc(C)n(-c2cc(Nc3ccc(C(F)(F)F)c(Cl)c3)nc(N)n2)n1,> 100 µM,
Cc1cc(C)n(-c2cc(Nc3cc(F)ccc3Cl)nc(N)n2)n1,> 100 µM,
Cc1cc(C)n(-c2nc(N)cc(Nc3ccc(F)c(Cl)c3)n2)n1,6.59 µM,
Cc1cc(Nc2ccc(Cl)cc2F)nc(-n2nc(C)cc2C)n1,1.99 µM,
Cc1cc(C)n(-c2cc(Nc3cc(Cl)ccc3F)nc(N)n2)n1,> 100 µM,
Cc1cc(NCCc2ccc([N+](=O)[O-])cc2)nc(-n2nc(C)cc2C)n1,> 100 µM,
